Compound activity deposited in PubChem by several laboratories.
Hits are enriched below; roughly 1.1% of the tested compounds scored in any of these assays.
Diaph act CS: activates diaphorase or chemically reduces, flagging diaphorase assay artifacts. Diaphorase/resazurin coupled assay, resorufin fluorescence, 16 min; stronger effect = higher value; 1 = vehicle wells, 0 = NADH-free wells. activation factor at 20 µM. actives 0.005% (n = 190,000). AID 1229;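 active means diaphorase activity raised at least twofold by the compound at 20 µM; inactive means activation factor below 2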
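Test system: Clostridium kluyveri diaphorase, purified enzyme; input: enzyme 0.07 U/mL final; buffer or medium: 50 mM HEPES pH 7.4 with 4.542 mM MgCl2, 0.005% Tween 20; also added: 0.114 mM NADH and 0.1 mM resazurin, final amounts; schedule: 16 min enzyme reaction, ambient temperature; technique: fluorescence of resorufin, 544 nm excitation, 590 nm emission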
Redox H2O2 prof: compounds producing H2O2 with reducing agent – biochemical, NIH compound library profiling, artefact control for MLSCN library redox annotation, primary screen; actives 0.03% (n = 200,000); DTT-dependent redox cycling H2O2, phenol red/HRP absorbance; 100% = 100 µM peroxide control, 0% = buffer; AID 878; activation, % at 10 µM;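 active means activation of at least 50% relative to the plate's high and low controls in the primary single-dose screen; inactive means activation below 50%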;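 further: compound incubated with DTT at 0.8 mM final as the reducing agent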
PMI act: increases human mannose-6-phosphate isomerase activity; purified human PMI, coupled resazurin fluorescence, 20 min; stronger effect = higher value; 1 = vehicle control, 0 substrate-free wells; activation factor at 20 µM; P34949; actives 0.005% (n = 190,000); AID 1214;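 active means activation factor of 2 or more at 20 µM, relative to plate controls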
Target sequence (P34949 whole entry, looked up): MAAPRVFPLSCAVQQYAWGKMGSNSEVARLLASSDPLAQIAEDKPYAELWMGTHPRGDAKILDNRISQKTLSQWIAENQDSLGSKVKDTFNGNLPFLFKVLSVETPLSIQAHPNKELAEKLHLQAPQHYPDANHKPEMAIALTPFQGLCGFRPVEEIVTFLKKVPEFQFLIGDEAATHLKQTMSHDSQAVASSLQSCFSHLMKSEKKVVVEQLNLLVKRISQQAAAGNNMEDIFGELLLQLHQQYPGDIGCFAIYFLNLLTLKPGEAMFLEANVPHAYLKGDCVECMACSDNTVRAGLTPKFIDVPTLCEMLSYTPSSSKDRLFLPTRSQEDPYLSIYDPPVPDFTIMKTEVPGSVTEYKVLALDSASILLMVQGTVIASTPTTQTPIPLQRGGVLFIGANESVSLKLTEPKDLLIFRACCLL
PMI act satM6P: activators of human phosphomannose isomerase at near-saturating mannose 6-phosphate | P34949 | coupled PMI enzyme assay, resazurin fluorescence, 20 min; stronger effect = higher value; 1 = untreated enzyme, 0 = substrate-free blank | activation factor at 20 µM | actives 0.34% (n = 190,000) | AID 1216;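 active means activation factor of 2 or more at 20 µM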
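Technique: Diaphorase-driven resazurin-to-resorufin fluorescence, excitation 544, emission 590 nm | Assay system: Human PMI in coupled enzyme assay | Times: Enzyme reaction with compound 20 min at room temperature | Medium: HEPES-buffered pH 7.4 with magnesium and detergent | Reagent: Mannose-6-phosphate 1.0 mM (near-saturating) plus 0.22 mM NADP+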
Diaph inh CS: inhibits diaphorase or chemically oxidizes, flagging diaphorase assay artifacts; inhibition, % at 20 µM; actives 0.69% (n = 190,000); diaphorase resazurin-to-resorufin fluorescence, NADH, 16 min; bacterial (C. kluyveri) enzyme, not human;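 active means primary screen inhibition at 20 µM above a set limit, cut at about 50% in these data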;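 further: plate controls were DMSO with full reaction for no effect and wells lacking NADH for full effect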
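Assay system: diaphorase enzyme from Clostridium kluyveri; Input: enzyme working solution with 0.14 U/mL diaphorase; Timing: 16 min at room temperature; Technique: resorufin fluorescence, excitation 544 nm, emission 590 nm; Benchmarks: positive control minus NADH, DMSO neutral control.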
G6PDH counter: inhibits Leuconostoc G6PDH, flagging false hits in G6PDH-based assays | Purified L. mesenteroides G6PDH, diaphorase/resazurin coupled fluorescence, 45 min | inhibition, % at 5 µM | actives 0.12% (n = 200,000); in the data active means inhibition above about 50%
Numbers without * were called inactive; / = not tested or not shown.

SMILES | Diaph act CS | Redox H2O2 prof | PMI act | PMI act satM6P | Diaph inh CS | G6PDH counter
CCOc1ccc(S(=O)(=O)N(CC(=O)N/N=C/c2ccc(-c3ccc([N+](=O)[O-])cc3)o2)c2ccccc2)cc1 | 0.4 | -4 | 0.4 | 1 | 62* | 7
CCCSc1nc2sc3c(c2c(=O)[nH]1)CCN(Cc1ccccc1)C3 | 0.5 | 4 | 1.3 | 1.7 | 54* | -44
C=CCc1cccc2cc(C(=O)Nc3ccccc3C(=O)O)c(=O)oc12 | 0.1 | -1 | 0.9 | 1.1 | 93* | 4
[O-][N+]1=c2ccc(Nc3ccccc3)cc2=NC12CCCCC2 | 0.3 | 2 | 0.2 | 0.3 | 72* | 48
COc1cc(S(=O)(=O)Nc2ccc(C)cc2)ccc1N=Cc1c(C)c(C#N)c(=O)n(C)c1O | 1 | -1 | 1.2 | 0.6 | -1 | -1
Cc1ccc(S(=O)(=O)NNC(=O)CCC(=O)Nc2ccccc2)cc1 | 1 | 2 | 1 | 1 | 2 | 10
O=C(N/N=C/c1ccc(Cl)cc1)C1CC12CCC2 (stereo unspecified) | 1 | 0 | 1 | 1.1 | 1 | 4
O=C(N/N=C1/C(=O)c2cccc3cccc1c23)c1ccc(Cl)cc1 | 0.3 | -1 | 0.9 | 0.9 | 68* | 4
CCOCCCNC(=S)NCCCNc1nc2cc3c(cc2cc1C#N)OCO3 | 1 | 2 | 1.6 | 2.2* | 4 | -42
CN1CCN(c2ccc(C(=O)NC3CCCCC3)cc2[N+](=O)[O-])CC1 | 0.9 | -1 | 1 | 1 | 12 | -4
CCN(CC)c1ccc(/C=N/NS(=O)(=O)c2ccc(C)c([N+](=O)[O-])c2)cc1 | 0.7 | 0 | 1.1 | 1.4 | 30 | -11
COc1ccc(OC)c(/C(C)=N/Nc2ccc(C(=O)O)cc2)c1 | 0.9 | 1 | 1.5 | 1.7 | 12 | 9
COc1ccc(-n2nc3cc(C)c(N)c(Br)c3n2)cc1 | 0.3 | 2 | 0.1 | 0.2 | 74* | 25
CCOC(=O)c1ccc(CC(=O)c2ccc(O)c(O)c2O)o1 | 0.2 | -1 | 0.3 | 0.3 | 76* | 42
Cc1ccc(/C=[N+](\[O-])c2ccc(N(C)C)cc2)c2nsnc12 | 0.6 | -1 | 0.3 | 0.3 | 41 | -1
Cc1c(O)ccc(/C(Cc2ccc3ccccc3n2)=N\O)c1O | 1.1 | -4 | 1 | 1 | -5 | 9
COc1cc(/C=N/NC2=NC(C)(C)Cc3ccccc32)cc(OC)c1OC | 0.9 | 0 | 0.9 | 0.9 | 10 | 10
Cc1ccc2cn[nH]c2c1NC(N)=S | 0.8 | -1 | 0.9 | 0.8 | 15 | 5
S=C(NCCc1ccccc1)Nc1ccc(Br)cn1 | 0.8 | -1 | 0.8 | 0.9 | 15 | -9
Oc1ccc(/C(Cc2ccc3ccccc3n2)=N\Nc2ccccc2)c(O)c1 | 0.8 | 1 | 1.7 | 2.3* | 21 | 4
CCOc1ccccc1C(=O)N[C@H](C(=O)Nc1cc(S(=O)(=O)N(C)C)ccc1OC)C(C)C | 0.9 | -3 | 1 | 0.9 | 7 | -5
Cc1ccc(S(=O)(=O)N(Cc2cc3cccc(C)c3[nH]c2=O)c2ccccc2)cc1 | 0.9 | 0 | 0.9 | 0.9 | 6 | -39
CCOC(=O)C1(C)/C(=N/Nc2cccc(Cl)c2)C(=O)C(=O)N1c1ccccc1 (stereo unspecified) | 0.8 | 1 | 1.4 | 2.3* | 19 | 8
CC1CC(C)CN(C(=O)c2cc3cc(Br)cc(Br)c3o2)C1 (stereo unspecified) | 0.9 | 0 | 1 | 0.9 | 15 | 4
COc1ccc(-c2cn3c(C)c(C(=O)Nc4cccc(C)n4)sc3n2)cc1 | 1 | 0 | 1.7 | 2* | 1 | -1
SMILES | Diaph act CS | Redox H2O2 prof | PMI act | PMI act satM6P | Diaph inh CS | G6PDH counter
O=c1oc2ccccc2c(Nc2ccccc2O)c1[N+](=O)[O-] | 0.4 | 0 | 0.8 | 0.8 | 58* | 19
Nc1ccc(S(=O)(=O)NNC(=O)C(=O)NNc2ccccc2)cc1 | 1 | 1 | 1.6 | 2.3* | 4 | 4
Cc1[nH]c2ccccc2c1/C=N/Nc1ccc(F)cc1F | 0.8 | 0 | 1.5 | 2.1* | 15 | -16
CC1=NN(c2ccccc2)C(=O)C1(C)[N+](=O)[O-] (stereo unspecified) | 0.9 | 0 | 1 | 0.9 | 10 | -10
CCOc1ccc(C(=O)Nc2cccc3ncccc23)cc1Br | 0.9 | 0 | 1 | 0.9 | 5 | 13
O=c1[nH]c2ccc(N=Cc3c(O)ccc4cc(Br)ccc34)cc2[nH]1 | 0.4 | 1 | 0.4 | 0.3 | 55* | 8
CC(C)N(C(=O)Nc1ccc2nsnc2c1)C(C)C | 0.4 | 0 | 0.4 | 0.4 | 60* | 52*
CCOC(=O)c1cc(-c2ccc(OC)cc2)nc2c1c(C)nn2CCC(N)=S | 0.9 | 0 | 1 | 1.1 | 7 | 5
